KCC2 mod: KCC2 cotransporter modulators, thallium flux, primary screen, cell-based, HEK293 KCC2, FluoZin-2 fluorescence, MLSMR. 2.2% of 190,000 active. Solute carrier family 12 member 5 (Homo sapiens), Q9H2X9. B-score of Tl+ flux slope (higher = more flux/activation; lower = inhibition) at 10 µM. KCC2 cells, thallium flux FluoZin-2 fluorescence;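 active = thallium flux slope and its plate-corrected score both differing from the plate sample mean at a set confidence after two filtering rounds, in either direction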;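 also: slope of fluorescence scaled to starting intensity during 10 to 20 s after thallium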
Target sequence (Q9H2X9 whole entry, looked up): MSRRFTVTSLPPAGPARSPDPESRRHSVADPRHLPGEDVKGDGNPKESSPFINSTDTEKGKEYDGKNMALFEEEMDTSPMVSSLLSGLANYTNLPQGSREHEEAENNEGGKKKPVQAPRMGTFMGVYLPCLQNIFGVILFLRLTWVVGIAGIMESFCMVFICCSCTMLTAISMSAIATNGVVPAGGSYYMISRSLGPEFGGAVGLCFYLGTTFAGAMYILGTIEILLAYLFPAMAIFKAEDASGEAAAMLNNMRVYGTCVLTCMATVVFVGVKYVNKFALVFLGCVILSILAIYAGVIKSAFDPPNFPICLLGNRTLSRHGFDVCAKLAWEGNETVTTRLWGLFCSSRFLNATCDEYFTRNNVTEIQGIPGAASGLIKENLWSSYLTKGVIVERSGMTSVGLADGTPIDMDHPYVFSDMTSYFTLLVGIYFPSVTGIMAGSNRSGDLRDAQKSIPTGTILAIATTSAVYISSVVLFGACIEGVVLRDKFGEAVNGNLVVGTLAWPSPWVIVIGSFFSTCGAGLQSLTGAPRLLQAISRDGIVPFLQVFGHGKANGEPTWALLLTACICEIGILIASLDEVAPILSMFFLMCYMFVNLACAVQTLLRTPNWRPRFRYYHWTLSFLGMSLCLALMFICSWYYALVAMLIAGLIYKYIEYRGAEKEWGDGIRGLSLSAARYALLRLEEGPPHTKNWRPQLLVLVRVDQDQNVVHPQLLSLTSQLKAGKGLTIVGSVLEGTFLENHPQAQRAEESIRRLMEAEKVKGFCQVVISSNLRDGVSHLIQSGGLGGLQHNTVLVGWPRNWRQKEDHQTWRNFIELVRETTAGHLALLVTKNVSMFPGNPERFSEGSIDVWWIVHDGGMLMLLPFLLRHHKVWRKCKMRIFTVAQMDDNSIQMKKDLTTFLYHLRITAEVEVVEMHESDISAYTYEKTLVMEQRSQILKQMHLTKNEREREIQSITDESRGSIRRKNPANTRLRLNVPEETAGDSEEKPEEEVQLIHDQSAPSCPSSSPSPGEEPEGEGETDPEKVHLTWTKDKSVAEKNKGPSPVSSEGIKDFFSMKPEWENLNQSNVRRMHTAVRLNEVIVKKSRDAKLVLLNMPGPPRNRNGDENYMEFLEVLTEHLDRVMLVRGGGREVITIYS
KCNQ1 act: potentiators or activators of KCNQ1 channel, primary screen, cell-based, thallium flux, high-throughput | Potassium voltage-gated channel subfamily KQT member 1 (Homo sapiens), P51787 | CHO-K1 KCNQ1, thallium flux FluxOR fluorescence; active compounds read high | B-score at 10 µM | 0.35% of 310,000 active;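 active = fluorescence ratio B-score, a plate-corrected score, at least three library SD, with initial intensity B-score within 5 SD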
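Schedule – 37 °C overnight plating, 90-min dark dye load, 20-min compound pretreatment · System – stable KCNQ1 CHO-K1 line · Probe or stimulus – thallium- and potassium-containing depolarizing buffer · Measured by – kinetic FluxOR fluorescence, 10 s baseline plus 110 s post-stimulus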
KCNK3 inh: human KCNK3 channel inhibitors, primary screen, CHO cells, FluxOR thallium flux, B-score; FluxOR fluorescence; active compounds read low; B-score at 10 µM; 0.84% of 340,000 active; AID 602410, 2012;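 active = B-score under library mean minus 4 SD, starting fluorescence ratio at most library mean plus 5 SD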;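 also: more negative B-score means stronger inhibition of thallium flux through KCNK3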
KCNK9 block: KCNK9 potassium channel inhibitors, primary screen, HEK293 cells, thallium flux. 1.2% of 310,000 active. FluxOR thallium flux fluorescence; active compounds read low. Potassium channel subfamily K member 9 (Homo sapiens), Q9NPC2. B-score at 10 µM. AID 488922, 2010;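 active = ratio B-score over 3 SD below the library mean, with starting fluorescence within 5 SD of its mean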;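 also: negative B-score means less thallium flux so channel inhibition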
hERG rescue: hERG rescue from dofetilide block, primary screen, cell-based, CHO-hERG, FluxOR thallium flux, dofetilide IC70; 0.51% of 310,000 active; activation (rescue from dofetilide block), less the hit threshold, % at 10 µM; AID 1511, 2009; dofetilide IC70 present;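 active = activation above the mean of controls blocked by dofetilide plus 5 SD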;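 also: thallium influx through hERG after potassium depolarization seen as dye fluorescence rise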
KCNQ1 inh: inhibitors of human KCNQ1 channel, primary screen, cell-based, thallium flux, high-throughput; AID 2642, 2010; CHO-K1 KCNQ1, FluxOR thallium flux fluorescence; active compounds read high; 1.3% of 310,000 active; Potassium voltage-gated channel subfamily KQT member 1 (Homo sapiens), P51787; B-score at 10 µM;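 active = compounds whose thallium flux B-score, printed positive for inhibition, exceeds three library SD while starting fluorescence stays within three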;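 also: channel opened by potassium depolarization with thallium stimulus after 20 min compound exposure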
KCNK9 inh conf: KCNK9 potassium channel inhibitors, confirmation, HEK293 cells, thallium flux, duplicate | AID 492992, 2010 | FluxOR thallium flux fluorescence | shares compounds with KCNK9 block | 43% of 4,900 active | inhibition, % at 10 µM;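 active = thallium signal inhibited by more than 5 SD of the compound-free buffer control wells, on both duplicate plates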;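 also: 0% = assay buffer control wells without compound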
Kir2-1 spec: mouse Kir2.1 channel inhibition, confirmation, selectivity assay for KCNK9 modulator project, cell-based, HEK293, thallium flux | inhibition, % at 10 µM | Kir2.1 cells, FluxOR thallium flux fluorescence | shares compounds with KCNK9 block | AID 492993, 2010 | 4% of 4,900 active;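 active = thallium signal drop more than 5 SD beyond the mean of the no-compound control wells, seen in both duplicate plates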;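 also: signal is fluorescence rise after thallium addition divided by baseline fluorescence; plate controls were assay buffer only for no effect and full block by chlorpromazine control for full effect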
HEK293 Tl ctr: thallium flux in non-induced HEK293 cells, confirmation, counter-screen for KCNK9 inhibitor project, cell-based, second counter screen, non-induced KCNK9-HEK293; inhibition, % at 10 µM; shares compounds with KCNK9 block; AID 492997, 2010; 40% of 4,900 active; FluxOR thallium flux;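 active = thallium signal drop beyond 5 SD of the untreated control mean, on both duplicate plates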;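 also: plate controls were buffer only IC0 wells for no effect and SID17386958 at its maximal inhibitory level for full effect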
* hit, by the source's call; i = inactive; / = no result given. Sampled rows, rich in hits. Any-hit rate of the full collection: about 4.1%.

SMILES	KCC2 mod	KCNQ1 act	KCNK3 inh	KCNK9 block	hERG rescue	KCNQ1 inh	KCNK9 inh conf	Kir2-1 spec	HEK293 Tl ctr
Cc1cccc(C(=O)NC(=S)NC(C)c2ccccc2)c1 (stereo not drawn)	/	i	i	i	-9	i	i	i	i
Cc1ccccc1N1CCN(CCN2C(=O)CC(=C3c4ccccc4-c4ccccc43)C2=O)CC1	-0.13	i	i	i	-14	i	/	/	/
Cc1cc(NC(=O)/C=C/c2ccccc2Cl)n(-c2nc3ccccc3[nH]2)n1	1.5	i	i	-9.1*	-8	i	i	i	26%*
C=C(C)C1CC=C(CN2CCN(Cc3ccccc3)CC2)CC1 (stereo not drawn)	/	i	i	i	-5	i	i	i	i
Cc1ccc(-c2csc(NC(=O)c3ccc(-c4ccccc4)cc3)n2)o1	/	i	i	-9.7*	-15	i	i	i	i
COc1ccc(C(=O)COC(=O)C(CCSC)NS(=O)(=O)c2ccc(Cl)cc2)cc1 (stereo not drawn)	-0.83	i	i	i	-5	i	i	i	i
O=C1c2ccccc2C2=Nc3ccccc3SC(c3ccc(Cl)cc3)C12 (stereo not drawn)	-0.082	i	i	-13*	-12	i	46%*	i	34%*
COc1cccc(C(=O)C2CCCN(Cc3ccc(OC)c(Cn4cncn4)c3)C2)c1 (stereo not drawn)	0.74	i	i	i	-15	i	/	/	/
Cc1ccc(-c2ccc(/C=C3\C(=O)ON=C3c3ccccc3)o2)c([N+](=O)[O-])c1	-0.77	8*	i	i	-48	i	i	i	32%*
O=C(C1CC(c2cccc(Br)c2)=NO1)N1CCc2ccccc2C1 (stereo not drawn)	-2.5	i	i	i	-9	i	i	i	i
CCC(C)C(=O)Nc1nc(C)c(-c2csc(Nc3ccccc3OC)n2)s1 (stereo not drawn)	-2.4	i	i	-9.2*	-14	i	58%*	i	28%*
O=C1NN(c2ccc(F)c(Cl)c2)C(=O)/C1=C\c1cccc(OC(=O)c2cccs2)c1	/	i	i	i	-11	i	i	i	i
Cc1ccc(C(=O)OCC(=O)NC(C)c2ccccc2)cc1C (stereo not drawn)	/	/	i	/	/	/	/	/	/
O=C(NC1CCCCC1)c1cc(-c2cccs2)on1	/	i	i	i	-5	i	/	/	/
C[C@H](CO)N1C[C@H](C)[C@@H](CN(C)C)Oc2c(NS(=O)(=O)c3cccs3)cccc2C1=O	/	/	i	/	/	/	/	/	/
CSc1ccc(C(=O)C2CCCN(Cc3cccc4nccnc34)C2)cc1 (stereo not drawn)	-1.6	i	i	i	-18	i	i	i	i
CC(C)N1CC=C2C(C#N)=C(N)C(C#N)(C#N)C(c3ccccc3)C2C1 (stereo not drawn)	-0.12	i	i	i	-20	i	/	/	/
CCCn1c(N)c(C(=O)CSc2nc(N)cc(=O)[nH]2)c(=O)n(C)c1=O	/	/	i	/	/	/	/	/	/
COc1ccc(C(=O)CN2CCN(CCN3C(=O)c4cccc5cccc(c45)C3=O)CC2)cc1	/	i	i	i	-17	i	i	i	i
C=CCNC(=O)c1c(CSc2ccc(Cl)cc2)noc1C(=O)NCc1ccccc1	/	i	i	i	-21	i	i	i	i
COc1nc(SC)nc(Cl)c1Cc1ccc(OC(C)C)cc1	-0.4	i	i	i	-7	i	i	i	26%*
Cc1cc(N2CCCCC2)n2nc(C)c(-c3ccccc3)c2n1	-0.056	i	i	i	-7	i	/	/	/
CCc1cccc2c(C#N)cn(CC(=O)NCCOC)c12	0.58	i	i	i	-5	i	/	/	/
O=[N+]([O-])c1cccc(-c2nc3ccccc3s/c2=N/O)c1	-2.6	i	i	-8.8*	-18	i	30%*	i	38%*
COc1ccc(Cl)cc1NC(=O)CN(C)C(=O)Cn1cnc2c1c(=O)n(C)c(=O)n2C	/	i	i	i	-7	i	/	/	/
SMILES	KCC2 mod	KCNQ1 act	KCNK3 inh	KCNK9 block	hERG rescue	KCNQ1 inh	KCNK9 inh conf	Kir2-1 spec	HEK293 Tl ctr
CCCn1c(C)cc(C(=O)COC(=O)c2ccc(Cl)c(S(=O)(=O)N3CCCC3)c2)c1C	-1.7	i	i	-18*	-2	i	65%*	i	i
CCc1c(C)c(C#N)c2nc3ccccc3n2c1NC	/	i	i	i	-7	i	/	/	/
Cc1cc(C(=O)N/N=C/c2ccc(-c3ccc([N+](=O)[O-])cc3C)o2)n[nH]1	/	i	i	i	-7	i	/	/	/
Cc1cc(SCC(=O)N2CCC(c3noc4ccc(F)cc34)CC2)nc2ccccc12	-0.87	i	i	i	-12	i	i	i	i
CCOC(=O)c1c(NC(=S)Nc2ccccc2)sc2c1CC(C)(C)SC2	2.1	i	i	-9.1*	-2	8*	i	i	33%*
CCOC(=O)CSc1nc(C)nc2c1sc1nc(C)c(C(C)=O)c(-c3ccc(OC)cc3)c12	-0.68	i	i	-11*	-5	i	48%*	i	46%*
Cc1cc(C)c(C(=O)COC(=O)C2CCN(c3ccc(C(F)(F)F)cn3)CC2)c(C)c1	/	/	i	/	/	/	/	/	/
Cc1cccc(N2CCN(C(=O)c3ccc4c(c3)c(C)c(C)n4C)CC2C)c1 (stereo not drawn)	/	i	i	i	-11	i	i	i	i
COc1ccc(/C=C/C(=O)c2ccccc2)cc1COc1ccc(F)cc1	1.7	i	i	-13*	-5	i	70%*	28%*	55%*

Compound activity deposited in PubChem by several laboratories.
